For the first assay, the target named is T1, Pendrin (Mus musculus, UniProt Q9R155).
T1 sequence (Q9R155 whole entry): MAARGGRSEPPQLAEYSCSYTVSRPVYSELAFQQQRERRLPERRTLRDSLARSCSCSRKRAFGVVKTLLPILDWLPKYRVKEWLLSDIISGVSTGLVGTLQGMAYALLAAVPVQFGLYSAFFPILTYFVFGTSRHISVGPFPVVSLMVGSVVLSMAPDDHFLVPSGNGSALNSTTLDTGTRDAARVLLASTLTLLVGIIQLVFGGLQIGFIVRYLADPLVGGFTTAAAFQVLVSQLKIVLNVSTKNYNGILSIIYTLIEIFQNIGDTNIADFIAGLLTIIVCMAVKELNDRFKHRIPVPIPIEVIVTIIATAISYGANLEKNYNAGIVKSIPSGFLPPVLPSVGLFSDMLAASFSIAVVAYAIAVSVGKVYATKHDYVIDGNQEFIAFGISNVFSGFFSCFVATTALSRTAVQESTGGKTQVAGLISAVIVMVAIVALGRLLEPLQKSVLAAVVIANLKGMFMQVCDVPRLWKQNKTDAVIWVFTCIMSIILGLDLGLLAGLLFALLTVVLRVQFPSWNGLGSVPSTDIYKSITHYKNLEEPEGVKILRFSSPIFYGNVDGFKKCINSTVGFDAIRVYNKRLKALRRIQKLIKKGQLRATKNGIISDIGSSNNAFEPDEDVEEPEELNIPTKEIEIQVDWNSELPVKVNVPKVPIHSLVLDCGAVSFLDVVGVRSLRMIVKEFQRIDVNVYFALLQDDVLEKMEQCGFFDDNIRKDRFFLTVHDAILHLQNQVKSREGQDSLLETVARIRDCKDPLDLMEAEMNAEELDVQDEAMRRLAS
The assay is described as follows: Inhibition of mouse PDS stably expressed in FRT cells coexpressing EYFP-H148Q/I152L/F46L assessed as reduction in I-/Cl- exchange incubated for 10 mins by fluorescence based assay. Type of assay: cell-based. Summed up:
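Fischer rat thyroid cells stably co-expressing murine pendrin and the halide-sensing YFP variant were used for Cl–/I– exchange. An I–-containing solution was added to the cells, and exchange was followed as the rate of fluorescence decrease. Inhibition was read as a slower decline in fluorescence.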
For the compound `Cn1nc(COc2cc(F)cc(F)c2)c2c1CCN(C(=O)NC(=O)c1ccccc1)C2`, the IC50 (commonly the midpoint of a concentration-inhibition curve) is > 10 µM.

As to `CCN(CC)S(=O)(=O)N1CCc2c(c(COc3cc(F)cc(F)c3)nn2C)C1`, the IC50 is > 10 µM.

As for `Cn1nc(COc2cc(F)cc(F)c2)c2c1CCN(S(=O)(=O)c1ccc(Cl)cc1)C2`, the IC50 is > 10 µM. As to `CN(C)c1ccc(NC(=S)N2CCc3c(c(COc4cc(F)cc(F)c4)nn3C)C2)cc1`, the IC50 was > 10 µM.

For the compound `Cn1nc(COc2cc(F)cc(F)c2)c2c1CCN(C(=O)NC1CCCCC1)C2`, the IC50 was > 10 µM. `Cn1nc(C(=O)O)c2c1CCN(C(=O)Nc1ccc(Cl)cc1)C2`: the IC50 is > 10 µM. As for `Cn1nc(COc2cc(F)cc(F)c2)c2c1CCN(S(C)(=O)=O)C2`, the IC50 is > 10 µM.

In the case of `Cn1nc(COc2ccc(F)c(F)c2)c2c1CCN(C(=O)Nc1ccc(Cl)cc1)C2`, the IC50 was determined as 4.6 µM. Still for that read-out and setting: the figure for `Cn1nc(COc2cc(F)cc(F)c2)c2c1CCN(C(=O)Nc1ccc(Cl)cc1)C2` is 3.1 µM; for `Cn1nc(COc2cc(F)c(F)c(F)c2)c2c1CCN(C(=O)Nc1ccc(Cl)cc1)C2` it is 3.3 µM; for `CCOC(=O)c1nn(C)c2c1CN(C(=O)Nc1ccc(Cl)cc1)CC2` it is > 10 µM. With `Cn1nc(COc2cc(F)cc(F)c2)c2c1CCN(C(=O)Nc1ccc(Br)cc1)C2`, the IC50 was found to be 3.3 µM.

Turning to `Cn1nc(COc2cc(F)cc(F)c2)c2c1CCN(C(=S)NC1CCCCC1)C2`, the IC50 is > 10 µM.

Take `CC(C)NC(=O)N1CCc2c(c(COc3cc(F)cc(F)c3)nn2C)C1`: the IC50 is > 10 µM. On to `Cn1nc(COc2cc(F)cc(F)c2)c2c1CCN(S(=O)(=O)c1ccc(C(F)(F)F)cc1)C2`, for which the IC50 was > 10 µM. Regarding `Cn1nc(COc2cc(F)cc(F)c2)c2c1CCN(C(=S)Nc1ccc(Cl)cc1)C2`, the IC50 was > 10 µM.

The target of the next assay is T2, Pendrin (Homo sapiens, UniProt O43511).
T2 sequence (O43511 whole entry): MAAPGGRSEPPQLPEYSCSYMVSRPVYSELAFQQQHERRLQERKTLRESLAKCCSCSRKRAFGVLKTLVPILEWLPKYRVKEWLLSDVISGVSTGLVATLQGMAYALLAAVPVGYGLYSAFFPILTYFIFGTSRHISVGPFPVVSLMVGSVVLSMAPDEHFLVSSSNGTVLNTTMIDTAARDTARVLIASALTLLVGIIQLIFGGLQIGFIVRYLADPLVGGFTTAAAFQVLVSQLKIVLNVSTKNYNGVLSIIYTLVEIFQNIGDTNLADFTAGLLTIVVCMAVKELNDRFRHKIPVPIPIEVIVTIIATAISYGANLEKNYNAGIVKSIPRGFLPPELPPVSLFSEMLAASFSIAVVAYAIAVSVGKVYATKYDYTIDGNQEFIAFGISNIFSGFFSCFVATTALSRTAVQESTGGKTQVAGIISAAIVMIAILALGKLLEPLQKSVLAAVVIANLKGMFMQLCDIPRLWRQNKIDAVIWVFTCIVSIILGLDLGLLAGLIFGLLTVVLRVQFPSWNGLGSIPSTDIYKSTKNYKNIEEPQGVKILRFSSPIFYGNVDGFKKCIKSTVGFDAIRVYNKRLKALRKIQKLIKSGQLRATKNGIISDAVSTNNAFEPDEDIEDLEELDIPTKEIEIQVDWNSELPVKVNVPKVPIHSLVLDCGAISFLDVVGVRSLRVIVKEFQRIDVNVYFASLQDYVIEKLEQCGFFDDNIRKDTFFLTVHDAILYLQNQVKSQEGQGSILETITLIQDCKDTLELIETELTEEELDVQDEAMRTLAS
As to the kind of experiment: Inhibition of human PDS stably expressed in FRT cells coexpressing EYFP-H148Q/I152L/F46L assessed as reduction in I-/Cl- exchange incubated for 10 mins by fluorescence based assay. Type of assay: cell-based.
For `Cn1nc(COc2cccc(F)c2)c2c1CCN(C(=O)Nc1ccc(Cl)cc1)C2`, the IC50 came out at 7 µM.

Values taken from ChEMBL document CHEMBL4346737, “Synthesis and evaluation of tetrahydropyrazolopyridine inhibitors of anion exchange protein SLC26A4 (pendrin)” (Bioorg Med Chem Lett, 2019).
